{"source": "ChEMBL document CHEMBL1123757", "about": "“Selective thromboxane synthetase inhibitors and antihypertensive agents. New derivatives of 4-hydrazino-5H-pyridazino[4,5-b]indole, 4-hydrazinopyridazino[4,5-a]indole, and related compounds” (J Med Chem, 1987)", "key": {"[1]": {"system": "Rattus norvegicus", "test": "Antihypertensive activity in spontaneously hypertensive rats (SHR) measured by percentage fall in arterial pressure (AP) at 25 mg/kg administered perorally at 5 h", "assay_type": "functional, Artery", "conditions": "route oral", "outline": "(§1)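 Oral dosing at 2.5 mL/kg to unanesthetized male and female Okamoto-strain SHR (8 weeks old, 300–350 g, systolic pressure ≥190 mmHg, heart rate 400–650 beats/min), five per dose. Vehicle was normal saline or saline with 0.2% (carboxymethyl)cellulose and 1.0% Tween 80. AP measured on the tail by mechanical transduction at set times; expressed as percentage fall from control.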"}, "[2]": {"system": "Rattus norvegicus", "test": "Percent fall in systolic blood pressure, directly measured on carotid (iv on the jugular vein) of spontaneously hypertensive rats at 1 mg/kg after 240 minutes", "assay_type": "functional, Artery", "outline": "(§2)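 Anesthetized (sodium pentobarbital, 70 mg/kg) male and female Okamoto SHR, 8 weeks old, 300–350 g. Given iv into the jugular vein in normal saline. Arterial pressure and cardiac rhythm are recorded directly from the carotid by polygraph at set times after dosing. Each is expressed as percent change from the pre-dose control value.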"}, "[3]": {"system": "Rattus norvegicus", "test": "Antihypertensive activity in spontaneously hypertensive rats (SHR) measured by percentage fall in arterial pressure (AP) at 25 mg/kg administered intraperitoneally at 5 h", "assay_type": "functional, Artery", "conditions": "route intraperitoneal", "outline": "(§3)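 Unanesthetized Okamoto-strain SHR, male and female, 8 weeks old, 300–350 g, systolic pressure ≥190 mmHg, heart rate 400–650 beats/min; five animals per dose. Given ip at 2.5 mL/kg, dissolved or suspended in normal saline or saline with 0.2% (carboxymethyl)cellulose and 1.0% Tween 80. Tail AP and CR recorded by mechanical transduction at set times; reported as percentage fall from control.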"}, "[4]": {"system": "Rattus norvegicus", "test": "Antihypertensive activity in spontaneously hypertensive rats (SHR) measured by percentage fall in cardiac rhythm (CR) at 25 mg/kg administered intraperitoneally at 3 h", "assay_type": "functional, Heart", "conditions": "route intraperitoneal", "outline": "as §3"}, "[5]": {"system": "Rattus norvegicus", "test": "Antihypertensive activity in spontaneously hypertensive rats (SHR) measured by percentage fall in arterial pressure (AP) at 25 mg/kg administered perorally at 3 h", "assay_type": "functional, Artery", "conditions": "route oral", "outline": "as §1"}, "[6]": {"system": "Rattus norvegicus", "test": "Antihypertensive activity in spontaneously hypertensive rats (SHR) measured by percentage fall in arterial pressure (AP) at a dose of 25 mg/kg administered perorally at 1 h", "assay_type": "functional, Artery", "conditions": "route oral", "outline": "as §1"}, "[7]": {"system": "Rattus norvegicus", "test": "Percent fall in systolic blood pressure, directly measured on carotid (iv on the jugular vein) of spontaneously hypertensive rats at 1 mg/kg after 120 minutes", "assay_type": "functional, Artery", "outline": "as §2"}, "[8]": {"system": "Rattus norvegicus", "test": "Antihypertensive activity in spontaneously hypertensive rats (SHR) measured by percentage fall in arterial pressure (AP) at 1 mg/kg administered intraperitoneally at 3 h", "assay_type": "functional, Artery", "conditions": "route intraperitoneal", "outline": "as §3"}, "[9]": {"test": "Effect on PGI-2 release from rat aortic tissue at a final concentration of 10e -4 for an incubation time of 25 minutes", "assay_type": "functional", "outline": "(§4)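 Female Wistar rats (200–220 g) received heparin 200 IU/kg ip and were killed 10 min later. Aortic pieces of about 25 mm² were washed in ice-cold oxygenated Krebs–Henseleit buffer, then incubated in 1 mL buffer at 37 °C. Compound at 10^-4 M final was added 10 min before tissue transfer. PGI2 release was read as antiaggregatory activity of the incubate on ADP (2×10^-6 M)-induced human PRP aggregation and by 6-keto-PGF1α RIA. n = 4.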"}, "[10]": {"system": "Rattus norvegicus", "test": "Antihypertensive activity in spontaneously hypertensive rats (SHR) measured by percentage fall in arterial pressure (AP) at 25 mg/kg administered intraperitoneally at 3 h", "assay_type": "functional, Artery", "conditions": "route intraperitoneal", "outline": "as §3"}, "[11]": {"system": "Rattus norvegicus", "test": "Antihypertensive activity in spontaneously hypertensive rats (SHR) measured by percentage fall in cardiac rhythm (CR) at 25 mg/kg administered intraperitoneally at 24 h", "assay_type": "functional, Heart", "conditions": "route intraperitoneal", "outline": "as §3"}, "[12]": {"species_on_record": "Homo sapiens", "test": "In vitro inhibition of platelet aggregation induced by ADP-II (PRP incubated for 5 minutes at 37 degree C) at 10e-5 M", "assay_type": "functional", "outline": "(§5)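 Human venous blood anticoagulated with 3.8% sodium citrate (1:9). PRP from centrifugation at 800 rpm for 10 min at room temperature. Count adjusted with PPP to […]. Compound in saline with 10% ethylene glycol is added to PRP and incubated at 37 °C before the agonist. Agonists: ADP 2×10^-5 M, AA 0.6 mM, PGH2 2.8 μM, adrenaline 0.6 μM. Born absorbance aggregometry; n = 5.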"}, "[13]": {"system": "Cavia porcellus", "test": "Effect on thromboxane synthetase activity (ex vivo) at 100 mg/kg expressed as percent increase in TXB2", "assay_type": "functional", "outline": "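Fasted male or female guinea pigs (250–300 g, five per group) dosed orally in normal saline or saline with 0.2% (carboxymethyl)cellulose/1.0% Tween 80; controls given vehicle. Under ether, cardiac blood collected into 3.8% citrate. PRP adjusted to […] and aggregation induced by ADP (second wave) or AA, read by absorbance aggregometry. PGE2 and TXB2 measured by RIA.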"}, "[14]": {"test": "Acute toxicity in mice was expressed as lethal dose", "assay_type": "organism-based", "conditions": "mouse, in vivo", "outline": "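Swiss male mice, 20 ± 2 g, dosed ip at four or more dose levels. LD50 calculated 7 days after drug administration by probit analysis (Miller and Tainter).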"}, "[15]": {"test": "Effect on PGI-2 release from rat aortic tissue at a final concentration of 10e -4 for an incubation time of 30 minutes", "assay_type": "functional", "outline": "as §4"}, "[16]": {"test": "Effect on PGI-2 release from rat aortic tissue at a final concentration of 10e -4 for an incubation time of 35 minutes", "assay_type": "functional", "outline": "as §4"}, "[17]": {"test": "Effect on PGI-2 release from rat aortic tissue at a final concentration of 10e -4 for an incubation time of 10 minutes", "assay_type": "functional", "outline": "as §4"}, "[18]": {"system": "Rattus norvegicus", "test": "Percent fall in systolic blood pressure, directly measured on carotid (iv on the jugular vein) of spontaneously hypertensive rats at 1 mg/kg after 5 minutes", "assay_type": "functional, Artery", "outline": "as §2"}, "[19]": {"system": "Rattus norvegicus", "test": "Antihypertensive activity in spontaneously hypertensive rats (SHR) measured by percentage fall in cardiac rhythm (CR) at 5 mg/kg administered intraperitoneally at 3 h", "assay_type": "functional, Heart", "conditions": "route intraperitoneal", "outline": "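Conscious SHR (Okamoto strain), 8 weeks old, male and female, 300–350 g, systolic BP ≥190 mmHg, CR 400–650 beats/min. Given ip or po at 2.5 mL/kg in normal saline or saline with 0.2% (carboxymethyl)cellulose and 1.0% Tween 80. Tail AP and CR recorded by mechanical transduction at 1, 3, 5 and 24 h, five animals per dose. Effect expressed as % fall versus control.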"}, "[20]": {"system": "Rattus norvegicus", "test": "Antihypertensive activity in spontaneously hypertensive rats (SHR) measured by percentage fall in arterial pressure (AP) at 5 mg/kg administered intraperitoneally at 1 h", "assay_type": "functional, Artery", "conditions": "route intraperitoneal", "outline": "as §3"}, "[21]": {"system": "Rattus norvegicus", "test": "Percent increase in cardiac rhythm, directly measured on carotid (iv on the jugular vein) of spontaneously hypertensive rats at 1 mg/kg after 60 minutes", "assay_type": "functional, Heart", "outline": "as §2"}, "[22]": {"system": "Rattus norvegicus", "test": "Percent fall in systolic blood pressure, directly measured on carotid (iv on the jugular vein) of spontaneously hypertensive rats at 1 mg/kg after 180 minutes", "assay_type": "functional, Artery", "outline": "as §2"}, "[23]": {"system": "Rattus norvegicus", "test": "Antihypertensive activity in spontaneously hypertensive rats (SHR) measured by percentage fall in arterial pressure (AP) at 5 mg/kg administered intraperitoneally at 3 h", "assay_type": "functional, Artery", "conditions": "route intraperitoneal", "outline": "as §3"}, "[24]": {"species_on_record": "Homo sapiens", "test": "In vitro inhibition of platelet aggregation induced by PGH-2 (PRP incubated for 60 minutes at 37 degree C) at 10e-5 M", "assay_type": "functional", "conditions": "1 h", "outline": "as §5"}}}
{"smiles": "COc1ccc2[nH]c3c(NN)nncc3c2c1.Cl", "values": [{"measurement": "Decrease in AP", "setting": "[1]", "value": 34, "unit": "%"}, {"measurement": "Decrease in blood pressure", "setting": "[2]", "value": 30, "unit": "%"}, {"measurement": "Decrease in AP", "setting": "[3]", "value": 50, "unit": "%"}, {"measurement": "Decrease in CR", "setting": "[4]", "value": 19, "unit": "%"}, {"measurement": "Decrease in AP", "setting": "[5]", "value": 40, "unit": "%"}, {"measurement": "Decrease in AP", "setting": "[6]", "value": 50, "unit": "%"}, {"measurement": "Decrease in blood pressure", "setting": "[7]", "value": 40, "unit": "%"}, {"measurement": "Decrease in AP", "setting": "[8]", "value": 5, "unit": "%"}, {"measurement": "Inhibition", "setting": "[9]", "value": 45, "unit": "%"}, {"measurement": "Decrease in AP", "setting": "[10]", "value": 57, "unit": "%"}, {"measurement": "Decrease in CR", "setting": "[11]", "value": 38, "unit": "%"}, {"measurement": "inhibition at 10 µM", "setting": "[12]", "value": 100, "unit": "%"}, {"measurement": "inhibition in vivo at 100 mg/kg", "setting": "[13]", "value": 95, "unit": "%"}, {"measurement": "LD50", "setting": "[14]", "value": 225, "unit": "mg/kg"}, {"measurement": "Inhibition", "setting": "[15]", "value": 35, "unit": "%"}, {"measurement": "Inhibition", "setting": "[16]", "value": 25, "unit": "%"}, {"measurement": "Inhibition", "setting": "[17]", "value": 50, "unit": "%"}, {"measurement": "Decrease in blood pressure", "setting": "[18]", "value": 30, "unit": "%"}, {"measurement": "Decrease in CR", "setting": "[19]", "value": -8, "unit": "%"}, {"measurement": "Decrease in AP", "setting": "[20]", "value": 50, "unit": "%"}, {"measurement": "Increase", "setting": "[21]", "value": 10, "unit": "%"}, {"measurement": "Decrease in blood pressure", "setting": "[22]", "value": 36, "unit": "%"}, {"measurement": "Decrease in AP", "setting": "[23]", "value": 35, "unit": "%"}, {"measurement": "inhibition at 10 µM", "setting": "[24]", "value": 100, "unit": "%"}]}
